# High-throughput results as filed in PubChem BioAssay.
# FAK inh: inhibitors of human focal adhesion kinase; Q05397; biochemical FAK kinase activity assay; inhibition, %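 (tested at 7 µM)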; 0.84% of 97,000 active; AID 727; in the data active = inhibition above about 19%;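 note: 0% = DMSO and 100% = reference compound high control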
# PLK1 PBD inh: blocks phosphopeptide binding to human Plk1 polo box domain; P53350; Plk1 PBD phosphopeptide binding, fluorescence polarization; inhibition, %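 (tested at about 20 µM)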; 0.13% of 97,000 active; AID 693; in the data active = inhibition above about 34%, passing the limit was not always enough
# Target sequence (P53350 whole entry, looked up, the tested form may be a part): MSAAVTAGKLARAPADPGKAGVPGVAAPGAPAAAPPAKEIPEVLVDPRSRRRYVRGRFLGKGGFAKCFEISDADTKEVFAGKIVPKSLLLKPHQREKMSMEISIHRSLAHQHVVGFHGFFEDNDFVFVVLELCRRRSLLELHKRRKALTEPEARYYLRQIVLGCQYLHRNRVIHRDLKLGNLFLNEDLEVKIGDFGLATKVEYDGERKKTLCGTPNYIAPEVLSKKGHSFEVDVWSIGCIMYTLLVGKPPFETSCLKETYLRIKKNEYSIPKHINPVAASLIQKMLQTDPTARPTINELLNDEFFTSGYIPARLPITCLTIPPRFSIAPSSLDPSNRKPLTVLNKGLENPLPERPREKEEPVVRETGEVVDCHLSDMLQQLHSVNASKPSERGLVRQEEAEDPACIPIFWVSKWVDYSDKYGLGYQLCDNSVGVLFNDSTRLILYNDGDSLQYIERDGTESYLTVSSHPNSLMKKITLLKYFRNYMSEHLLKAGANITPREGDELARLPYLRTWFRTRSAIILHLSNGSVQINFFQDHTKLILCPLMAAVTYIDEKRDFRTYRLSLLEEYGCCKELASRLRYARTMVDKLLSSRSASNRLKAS
# PLK1 kinase inh: inhibitors of human PLK1 kinase; P53350; recombinant PLK1 kinase, TR-FRET peptide phosphorylation; inhibition, % at 10 µM; 0.53% of 97,000 active; AID 619;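 active = inhibition of 50% or more in the single-concentration screen; inactive = inhibition below 50%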;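 note: 0% = DMSO max control and 100% = H-89 dihydrochloride min control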
# DAT uptake mod: changed human dopamine transporter uptake under cocaine IC80; Q01959; LLC-PK1 hDAT cells, [14C]-dopamine uptake with cocaine IC80; actives deviate in either direction; B-score at 10 µM; 1.3% of 110,000 active; AID 449768;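 active = Z score or B-score, a plate-position-corrected score, falls beyond the plate's 99.7% confidence bounds, in either direction; inactive = both scores lie inside the 99.7% bounds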;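 note: scored against the spread of the other compound wells on the same plate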
# EphB4 ephrin blk: antagonists of human EphB4-ephrin-B2 interaction; inhibition, % at 7 µM; 0.15% of 97,000 active; EphB4 LBD / TNYL-RAW-Alexa532 peptide, fluorescence polarization; AID 720;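 active = inhibition above the screen-wide mean inhibition plus 3 SD, cut at about 15% in these data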;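 note: 0% = DMSO wells and 100% = excess unlabeled TNYL-RAW peptide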
# HIV Rev-RRE inh: inhibitors of HIV-1 Rev-RRE RNA interaction; P05866; Rev peptide-RRE RNA binding, FRET; inhibition, % at 8 µM; 0.79% of 97,000 active; AID 704;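 active = inhibition above the screen-wide mean plus 3 SD, cut at about 35% in these data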;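 note: 0% = median DMSO wells and 100% = median Neomycin B control wells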
#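 Test system: labelled RRE RNA duplex and labelled Rev peptide. Times: 5 min compound–RNA preincubation, then 15 min with peptide, 25 °C. Doses: single-dose 8 µM. Measured by: FRET, excitation 480 nm, emission 540 nm donor and 671 nm acceptor. Measure: % inhibition of FRET ratio versus controls.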
# * = called active by the depositor; nt = not tested or not shown; [ ] = another dose, or the depositor's remark. Hits are enriched below; roughly 3.2% of the tested compounds scored in any of these assays.
SMILES,FAK inh,PLK1 PBD inh,PLK1 kinase inh,DAT uptake mod,EphB4 ephrin blk,HIV Rev-RRE inh
O=C(CSc1nc(-c2ccccc2)c(-c2ccccc2)[nH]1)Nc1nccs1,7,-14,61*,-0.66,1,17
CCN(CC)C(=O)c1sc2nc(-c3cccs3)cc(-c3ccc(Cl)cc3)c2c1N,-2,-14,-28,1.2,-3,14
c1ccc(-c2cn3nc(-c4ccccc4)c(-c4ccccc4)nc3n2)cc1,0,26,-18,0.92,7,98*[fluorescence artefact?]
CCn1c(N2CCN(CC(=O)c3c[nH]c4ccccc34)CC2)nc2c1c(=O)[nH]c(=O)n2C,3,11,-5,0.15,-4,6
CCOc1ccc(OCC)c(NC(=O)Nc2ccc3c(c2)N(C)C(=O)CS3)c1,0,26,-5,1.9*,-7,6
CCOC(=O)c1cnc(SC2CCc3ccccc3C2=O)nc1N (stereo unspecified),0,5,-5,2.7*,-8,9
O=C(CCNS(=O)(=O)c1cccs1)Nc1ccccc1F,-5,6,-9,0.42,-2,6
COc1ccc(/C=C/c2ccncc2)c2ccccc12,2,-11,-14,0.37,-3,141*[fluorescence artefact?]
COc1cccc(C(=O)N/N=C2\SCC(=O)N2Cc2ccc3c(c2)OCO3)c1,-3,-3,1,0.73,2,0
O=C(CN1C(=O)NC2(CCCCCCC2)C1=O)NCc1ccc2c(c1)OCO2,0,7,-9,0.29,0,4
C=CCn1c(CSCc2ccc(Cl)cc2)nnc1SCC(=O)NCc1ccccc1,3,-26,-7,2,-6,2
CCCc1cc(=O)[nH]c(-n2[nH]c3c(c2=O)CCCC3)n1,-1,26,-5,nt,-5,69*
O=C(CN(Cc1cccs1)C(=O)CSc1nnc(COc2ccccc2)o1)NC1CCCC1,0,2,0,0.0089,20*,9
CN(C)c1ccc(/C=C2/C(=O)N(c3ccc([N+](=O)[O-])cc3)N=C2N2CCOCC2)cc1,12,26,-5,0.027,-7,2
O=C(NCCN1C(=O)C2C3C=CC(C3)C2C1=O)Nc1ccccc1 (stereo unspecified),1,11,67*,-0.41,3,8
CSc1ncc(CNc2cc([N+](=O)[O-])ccc2C)c(N)n1,nt,nt,nt,0.14,nt,nt
O=C(CSc1nnc(Cc2cccs2)n1C1CCCCC1)N1CCCc2ccccc21,1,-5,-9,2.2*,-9,-4
O=C(NCc1nc2ncc(Br)cc2[nH]1)c1ccccc1,4,-14,35,-7.3*,3,12
Cc1sc2nc(CSc3nnc(Cc4cccs4)n3C3CCCCC3)[nH]c(=O)c2c1C,-2,31,-1,-1.1,-4,56*
Cc1ccc(-c2nnc(CSc3nnc(COc4cccc5ccccc45)n3-c3ccccc3)o2)cc1,3,47*,-13,nt,-4,-5
O=C(C1CCCCC1)N1CCC(c2nc3c(nnn3Cc3c(F)cccc3Cl)c(=O)[nH]2)CC1,0,-4,-8,0.17,-3,4
Cc1nn(Cc2c(F)c(F)c(F)c(F)c2F)c(C)c1NC(=O)c1ccc(COc2ccc(F)cc2)o1,3,9,-10,-0.28,1,2
O=C(CSc1nc2ccccc2[nH]1)NCCCn1ccnc1,nt,nt,nt,-1,nt,nt
Cc1[nH]nc2c1C1(CCC(c3ccccc3)CC1)C(C#N)=C(N)O2 (stereo unspecified),6,-35,60*,-1.2,4,11
O=C(CSc1nnnn1Cc1ccccc1)Nc1ccc2c(c1)OCO2,2,-18,-12,-2.1,18*,-5
SMILES,FAK inh,PLK1 PBD inh,PLK1 kinase inh,DAT uptake mod,EphB4 ephrin blk,HIV Rev-RRE inh
Nc1ccc2cn[nH]c2c1,nt,nt,nt,0.19,nt,nt
CCOC(=O)N1CCC(Nc2c(NCCCOC)c(=O)c2=O)CC1,-5,-13,-19,-0.013,-2,-4
CCCCN(CC)Cc1ccc(CNC(=O)Nc2ccc(OC)cc2OC)o1,-3,-26,-12,-0.38,-10,1
C#CCSc1nnc(C)c(C)n1,nt,nt,nt,0.0032,nt,nt
CCCc1nc2sc(C(=O)OCC)c(N)c2c2c1COC(C)(C)C2,-1,-18,-7,0.53,-2,11
CCC(C(=O)NC1CCCCC1)n1c(SCc2cccc(F)c2)nc2ccncc21 (stereo unspecified),nt,nt,nt,2.8*,nt,nt
CN(C)CCSc1nc(-c2ccccc2)nc2c1COC(C)(C)C2,-3,-32,3,3*,-9,-2
CCN(c1c(C)n(C)n(-c2ccccc2)c1=O)S(C)(=O)=O,1,-3,-8,-1.9,5,11
CN(C1CCCCC1)S(=O)(=O)c1ccc2c(c1)c(=O)c(C(=O)NCCN1CCCC1)cn2C,-3,-1,62*,-0.37,0,10
COc1cc2cc(C(c3nnnn3C3CCCC3)N3CCCCCC3)c(=O)[nH]c2cc1OC (stereo unspecified),5,-16,-16,0.04,0,58*
Cc1oc(C)c2c(=O)ccc3c(c12)OC(N)=C(C#N)C3c1ccccc1Cl (stereo unspecified),5,-155,-3,-0.31,1,97*[fluorescence artefact?]
O=C(O)CCCN1C(=O)/C(=C/c2ccc(-c3nc4ccccc4s3)o2)SC1=S,7,-26,-16,nt,-5,71*
N#Cc1ccc(NC(=O)C2CC(c3ccc(F)cc3)=NO2)cc1 (stereo unspecified),4,-20,-16,-0.021,12,6
O=S(=O)(c1ccccc1F)N1CCN(Cc2nc3ccccc3[nH]2)CC1,-1,1,-8,0.81,-4,-5
COc1ccc(CN2CCNC(=O)C2CC(=O)O)cc1OC (stereo unspecified),-1,7,-9,-1.4,6,10
CCCCCCC(c1c(C)n(C)n(-c2ccccc2)c1=O)c1c(C)n(C)n(-c2ccccc2)c1=O,4,26,-9,3.2*,4,-1
COc1cc(C2N(c3ccccn3)C(=O)C3CCCN32)cc(OC)c1OC (stereo unspecified),2,0,8,-7.9*,-12,1
N#CC1=C(N)C(C#N)(C#N)[C@H](c2ccoc2)[C@H]2CN(Cc3ccccc3)CC=C12,2,-22,-6,-0.4,-3,100*[fluorescence artefact?]
CSc1ccc(C2C(C#N)=C(N)N(c3ccccc3)C3=C2C(=O)CCC3)cc1 (stereo unspecified),nt,nt,nt,-0.034,nt,nt
COC(=O)C1=C(C)N(CCCC(=O)O)C(=O)NC1c1cccc(Cl)c1Cl (stereo unspecified),nt,nt,nt,0.62,nt,nt
COc1ccc2nc(N3CCCCC3)c(C#N)cc2c1,4,-3,-9,0.23,3,25
